Experimental data taken from ChEMBL document CHEMBL1140055, “Mixed-lineage kinase 1 and mixed-lineage kinase 3 subtype-selective dihydronaphthyl[3,4-a]pyrrolo[3,4-c]carbazole-5-ones: optimization, mixed-lineage kinase 1 crystallography, and oral in vivo activity in 1-methyl-4-phenyltetrahydropyridine models” (J Med Chem, 2008).
Active and inactive are the calls of the source. The rule behind the calls is not given here.

What was measured:
[1] = target: T1, Mitogen-activated protein kinase kinase kinase 9 (Homo sapiens, UniProt P80192); assay: Inhibition of GST-fused human MLK1 at 1 uM
How it was run: (§1)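 Baculovirus-expressed GST fusions of human MLK1 or MLK3 kinase domain (50 ng MLK1, 100 ng MLK3), myelin basic protein substrate at 500 µg/mL.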
Target sequence in this assay (P80192 whole entry, looked up, the tested form may be a part): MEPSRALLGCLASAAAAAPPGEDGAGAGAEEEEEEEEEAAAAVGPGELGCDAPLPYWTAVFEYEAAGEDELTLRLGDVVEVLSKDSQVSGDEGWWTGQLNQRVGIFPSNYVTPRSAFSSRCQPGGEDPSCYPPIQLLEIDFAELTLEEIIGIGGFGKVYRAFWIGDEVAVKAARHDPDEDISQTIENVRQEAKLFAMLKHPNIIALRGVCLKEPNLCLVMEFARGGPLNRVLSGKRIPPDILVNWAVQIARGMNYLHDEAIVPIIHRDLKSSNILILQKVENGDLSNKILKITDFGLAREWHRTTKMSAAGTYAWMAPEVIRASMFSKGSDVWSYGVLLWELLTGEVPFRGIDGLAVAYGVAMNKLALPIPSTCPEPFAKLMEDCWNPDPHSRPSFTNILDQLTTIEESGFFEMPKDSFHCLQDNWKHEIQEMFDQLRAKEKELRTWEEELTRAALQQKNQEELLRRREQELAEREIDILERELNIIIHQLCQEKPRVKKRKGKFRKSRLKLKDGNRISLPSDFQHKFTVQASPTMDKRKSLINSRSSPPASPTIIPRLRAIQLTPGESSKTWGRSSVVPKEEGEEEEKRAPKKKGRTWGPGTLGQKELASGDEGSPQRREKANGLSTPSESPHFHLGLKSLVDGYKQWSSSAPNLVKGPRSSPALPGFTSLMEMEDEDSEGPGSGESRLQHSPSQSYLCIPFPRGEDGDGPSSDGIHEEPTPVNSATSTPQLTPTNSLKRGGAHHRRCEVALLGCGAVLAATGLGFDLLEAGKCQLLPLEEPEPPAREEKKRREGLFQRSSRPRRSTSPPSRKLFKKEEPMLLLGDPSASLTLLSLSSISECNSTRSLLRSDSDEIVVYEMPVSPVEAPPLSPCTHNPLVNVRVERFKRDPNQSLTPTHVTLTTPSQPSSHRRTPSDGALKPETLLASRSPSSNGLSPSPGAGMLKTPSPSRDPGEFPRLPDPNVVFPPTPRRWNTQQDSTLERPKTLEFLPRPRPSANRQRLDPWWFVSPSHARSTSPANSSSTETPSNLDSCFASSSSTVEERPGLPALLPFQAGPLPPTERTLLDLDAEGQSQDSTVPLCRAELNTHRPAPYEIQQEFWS

[2] = target: T2, Mitogen-activated protein kinase kinase kinase 11 (Homo sapiens, UniProt Q16584); assay: Inhibition of GST-fused human MLK3 at 1 uM; how it was run: as §1
Target sequence in this assay (Q16584 whole entry, looked up, the tested form may be a part): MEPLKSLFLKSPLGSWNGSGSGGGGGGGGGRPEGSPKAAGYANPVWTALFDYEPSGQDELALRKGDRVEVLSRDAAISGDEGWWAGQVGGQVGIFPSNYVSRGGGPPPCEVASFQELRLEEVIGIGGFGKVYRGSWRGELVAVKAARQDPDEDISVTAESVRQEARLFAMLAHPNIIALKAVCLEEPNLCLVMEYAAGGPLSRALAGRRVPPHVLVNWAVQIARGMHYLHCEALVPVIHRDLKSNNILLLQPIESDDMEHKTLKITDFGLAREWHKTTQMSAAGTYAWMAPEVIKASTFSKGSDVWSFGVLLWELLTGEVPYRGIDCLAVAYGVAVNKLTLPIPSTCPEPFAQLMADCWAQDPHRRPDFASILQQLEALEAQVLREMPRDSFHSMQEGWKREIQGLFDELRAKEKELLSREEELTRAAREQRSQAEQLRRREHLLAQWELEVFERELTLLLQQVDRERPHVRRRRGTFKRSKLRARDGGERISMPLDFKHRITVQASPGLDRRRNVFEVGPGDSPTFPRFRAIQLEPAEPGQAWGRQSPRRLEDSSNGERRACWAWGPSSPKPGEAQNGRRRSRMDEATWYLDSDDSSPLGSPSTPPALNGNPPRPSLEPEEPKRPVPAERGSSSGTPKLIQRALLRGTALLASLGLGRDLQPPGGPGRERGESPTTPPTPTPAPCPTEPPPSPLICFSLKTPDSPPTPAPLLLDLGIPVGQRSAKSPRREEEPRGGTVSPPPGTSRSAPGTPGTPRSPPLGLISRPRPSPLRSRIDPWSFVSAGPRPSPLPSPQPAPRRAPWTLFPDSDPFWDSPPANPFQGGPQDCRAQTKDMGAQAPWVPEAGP

Mus musculus [3] = assay: Inhibition of MPTP-induced increase in pMKK4 levels in mouse at 6.7 mg/kg, po administered 2 hrs before MPTP challenge followed by 40 mg/kg, sc 2 hrs after MPTP challenge; type: functional; parameters: Activity: scale not given: the % may be the effect or the level left
How it was run: (§2)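 Mice dosed orally at 6.7 mg/kg 2 h before and 2 h after MPTP (40 mg/kg sc). Substantia nigra dissected 2 h after second dose; pMKK4 measured by immunoblot against treated and control groups. Plasma drug levels taken 2 h after dosing (4 h post-MPTP).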

[4] = Clearance in Sprague-Dawley rat at 1 mg/kg, iv; type: ADME, organism-based; parameters: dose 1 mg/kg, route intravenous; conditions: in vivo
How it was run: (§3)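 Rat PK: iv dose into lateral tail vein in 3% DMSO/30% solutol/67% PBS; oral gavage in 50% Tween 80/40% propylene carbonate/10% propylene glycol, rats fasted overnight before oral dosing. Serial tail-vein blood at seven times over 6 h into heparinized tubes. Plasma protein-precipitated with acetonitrile, analysed with internal standard by LC-MS/MS. Bioavailability from iv versus po AUCs.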

[5] = Oral bioavailability in Sprague-Dawley rat at 5 mg/kg; type: ADME, organism-based; conditions: in vivo; how it was run: as §3
Cyclin-dependent kinase = assay: Inhibition of human CDK expressed in baculovirus insect cell system
[6] = AUC in Sprague-Dawley rat at 5 mg/kg, po; type: ADME, organism-based; parameters: dose 5 mg/kg, route oral; conditions: plasma
How it was run: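 Rats were fasted overnight, then dosed by oral gavage in 50% Tween 80, 40% propylene carbonate and 10% propylene glycol. Serial heparinized blood samples were taken from the lateral tail vein at seven times over 6 h. Plasma was deproteinized with acetonitrile and analysed for drug against an internal standard by LC-MS/MS.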

[7] = Plasma concentration in mouse at 6.7 mg/kg, po administered 2 hrs before MPTP challenge followed by 40 mg/kg, sc 2 hrs after MPTP challenge; type: ADME, organism-based; conditions: other: po followed by sc; how it was run: as §2
[8] = target: Vascular endothelial growth factor receptor 2 (Homo sapiens, UniProt P35968); assay: Inhibition of human VEGFR2 expressed in baculovirus insect cell system
Mus musculus [9] = assay: Neuroprotective activity against MPTP-induced loss of striatal dopamine markers in po dosed mouse administered twice daily; type: functional, organism-based
How it was run: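 Mouse MPTP neurotoxicity: low dose 20 mg/kg sc, assessing striatal DA terminals by GBR-12935 binding; high dose 40 mg/kg sc, assessing striatal DA markers and substantia nigra cell bodies by TH immunoreactivity. Test compounds given orally, q.d. or b.i.d.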

[10] = Half life in Sprague-Dawley rat at 1 mg/kg, iv; type: ADME, organism-based; parameters: dose 1 mg/kg, route intravenous; conditions: in vivo; how it was run: as §3
[11] = target: T1, Mitogen-activated protein kinase kinase kinase 9; assay: Inhibition of GST-fused human MLK1 expressed in CHO cells assessed as MKK4 phosphorylation; type: cell-based
How it was run: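 CHO cells transfected with MLK1 plus dominant-negative MKK4 cDNA; phospho-MKK4 quantified by ELISA; IC50 derived.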
Target sequence in this assay (P80192 whole entry, the tested form may be a part): as the sequence (P80192 whole entry, looked up, the tested form may be a part) above

[12] = target: T1, Mitogen-activated protein kinase kinase kinase 9; assay: Inhibition of GST-fused human MLK1
How it was run: (§4)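 GST fusions of human MLK kinase domains from baculovirus (50 ng MLK1_KD, 150 ng MLK2_KD/LZ, 100 ng MLK3_KD), substrate 500 µg/mL myelin basic protein. Buffer 20 mM Hepes pH 7.2, 5 mM EGTA, 15 mM MgCl2, 1 mM DTT, 25 mM β-glycerophosphate, 0.1% BSA, 2% DMSO.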
Target sequence in this assay (P80192 whole entry, the tested form may be a part): as the sequence (P80192 whole entry, looked up, the tested form may be a part) above

[13] = target: Serine/threonine-protein kinase Chk1/2 (Homo sapiens, UniProt O96017+O14757); assay: Inhibition of human CHK1/2 expressed in baculovirus insect cell system
[14] = Metabolic stability in rat liver S9 fraction after 2 hrs in presence of NADPH; type: ADME, subcellular; conditions: read-out: Stability
How it was run: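 Incubated 2 h in rat liver S9 preparation with NADPH; percent parent remaining reported.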

[15] = Cmax in Sprague-Dawley rat at 5 mg/kg, po; type: ADME, organism-based; parameters: dose 5 mg/kg, route oral; conditions: in vivo; how it was run: as §3
[16] = Volume of distribution in Sprague-Dawley rat at 1 mg/kg, iv; type: ADME, organism-based; parameters: dose 1 mg/kg, route intravenous; conditions: in vivo; how it was run: as §3
[17] = target: Tyrosine-protein kinase Fyn (Homo sapiens, UniProt P06241); assay: Inhibition of human Fyn kinase expressed in baculovirus insect cell system
[18] = target: Vascular endothelial growth factor receptor 3 (Homo sapiens, UniProt P35916); assay: Inhibition of human VEGFR3 expressed in baculovirus insect cell system
Protein kinase C (PKC) = assay: Inhibition of human PKC expressed in baculovirus insect cell system
[19] = target: T3, Dual specificity mitogen-activated protein kinase kinase 4 (Homo sapiens, UniProt P45985); assay: Inhibition of human MKK4/7 expressed in baculovirus insect cell system
T3 sequence (P45985 whole entry): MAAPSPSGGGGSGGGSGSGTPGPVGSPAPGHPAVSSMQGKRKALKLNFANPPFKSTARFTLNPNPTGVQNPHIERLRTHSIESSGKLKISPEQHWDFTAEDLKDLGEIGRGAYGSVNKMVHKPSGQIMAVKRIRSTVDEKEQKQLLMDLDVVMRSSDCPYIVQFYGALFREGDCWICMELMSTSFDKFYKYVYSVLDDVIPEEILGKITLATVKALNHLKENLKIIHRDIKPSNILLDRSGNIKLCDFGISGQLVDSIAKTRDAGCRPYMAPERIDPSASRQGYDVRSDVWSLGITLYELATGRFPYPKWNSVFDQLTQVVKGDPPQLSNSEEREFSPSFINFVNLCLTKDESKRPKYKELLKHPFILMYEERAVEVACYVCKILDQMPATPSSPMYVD

[20] = Inhibition of human IRK expressed in baculovirus insect cell system
[21] = Half life in Sprague-Dawley rat at 5 mg/kg, po; type: ADME, organism-based; parameters: dose 5 mg/kg, route oral; conditions: in vivo; how it was run: as §3
SH-SY5Y = assay: Neuroprotective activity against human SH-SY5Y cells assessed as inhibition of MPP+-induced cell death; type: functional, cell-based
[22] = target: Fibroblast growth factor receptor 1 (Homo sapiens, UniProt P11362); assay: Inhibition of human FGFR1 expressed in baculovirus insect cell system
[23] = AUC in Sprague-Dawley rat at 1 mg/kg, iv; type: ADME, organism-based; parameters: dose 1 mg/kg, route intravenous; conditions: plasma
How it was run: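 Single intravenous dose into the lateral tail vein in 3% DMSO, 30% solutol and 67% phosphate-buffered saline. Serial heparinized blood samples were taken from the lateral tail vein at seven times over 6 h. Plasma was separated by centrifugation, deproteinized with acetonitrile and analysed for drug against an internal standard by LC-MS/MS.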

[24] = target: High affinity nerve growth factor receptor (Homo sapiens, UniProt P04629); assay: Inhibition of human TrkA expressed in baculovirus insect cell system
[25] = target: T2, Mitogen-activated protein kinase kinase kinase 11; assay: Inhibition of GST-fused human MLK3; how it was run: as §4
Target sequence in this assay (Q16584 whole entry, the tested form may be a part): as the sequence (Q16584 whole entry, looked up, the tested form may be a part) above

[26] = target: Vascular endothelial growth factor receptor 1 (Homo sapiens, UniProt P17948); assay: Inhibition of human VEGFR1 expressed in baculovirus insect cell system
[27] = target: Mitogen-activated protein kinase kinase kinase 10 (Homo sapiens, UniProt Q02779); assay: Inhibition of human MLK2 expressed in baculovirus insect cell system
How it was run: as §4, with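 “DMSO. […] 15 min at 37 °C, TCA precipitation, scintillation counting. IC50 by variable-slope sigmoidal fit, average of duplicates within 20%.” for “DMSO.”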

[28] = target: c-Jun N-terminal kinase, JNK (Homo sapiens, UniProt P45983+P53779+P45984); assay: Inhibition of human JNK expressed in baculovirus insect cell system
[29] = target: Mitogen-activated protein kinase 14 (Homo sapiens, UniProt Q16539); assay: Inhibition of human P38alpha expressed in baculovirus insect cell system
Mus musculus [30] = assay: Inhibition of MPTP-induced increase in pMKK4 levels in mouse at 1 mg/kg, sc administered 2 hrs before MPTP challenge followed by 10 mg/kg, sc 2 hrs after MPTP challenge

Sequence of Vascular endothelial growth factor receptor 3 (P35916 whole entry): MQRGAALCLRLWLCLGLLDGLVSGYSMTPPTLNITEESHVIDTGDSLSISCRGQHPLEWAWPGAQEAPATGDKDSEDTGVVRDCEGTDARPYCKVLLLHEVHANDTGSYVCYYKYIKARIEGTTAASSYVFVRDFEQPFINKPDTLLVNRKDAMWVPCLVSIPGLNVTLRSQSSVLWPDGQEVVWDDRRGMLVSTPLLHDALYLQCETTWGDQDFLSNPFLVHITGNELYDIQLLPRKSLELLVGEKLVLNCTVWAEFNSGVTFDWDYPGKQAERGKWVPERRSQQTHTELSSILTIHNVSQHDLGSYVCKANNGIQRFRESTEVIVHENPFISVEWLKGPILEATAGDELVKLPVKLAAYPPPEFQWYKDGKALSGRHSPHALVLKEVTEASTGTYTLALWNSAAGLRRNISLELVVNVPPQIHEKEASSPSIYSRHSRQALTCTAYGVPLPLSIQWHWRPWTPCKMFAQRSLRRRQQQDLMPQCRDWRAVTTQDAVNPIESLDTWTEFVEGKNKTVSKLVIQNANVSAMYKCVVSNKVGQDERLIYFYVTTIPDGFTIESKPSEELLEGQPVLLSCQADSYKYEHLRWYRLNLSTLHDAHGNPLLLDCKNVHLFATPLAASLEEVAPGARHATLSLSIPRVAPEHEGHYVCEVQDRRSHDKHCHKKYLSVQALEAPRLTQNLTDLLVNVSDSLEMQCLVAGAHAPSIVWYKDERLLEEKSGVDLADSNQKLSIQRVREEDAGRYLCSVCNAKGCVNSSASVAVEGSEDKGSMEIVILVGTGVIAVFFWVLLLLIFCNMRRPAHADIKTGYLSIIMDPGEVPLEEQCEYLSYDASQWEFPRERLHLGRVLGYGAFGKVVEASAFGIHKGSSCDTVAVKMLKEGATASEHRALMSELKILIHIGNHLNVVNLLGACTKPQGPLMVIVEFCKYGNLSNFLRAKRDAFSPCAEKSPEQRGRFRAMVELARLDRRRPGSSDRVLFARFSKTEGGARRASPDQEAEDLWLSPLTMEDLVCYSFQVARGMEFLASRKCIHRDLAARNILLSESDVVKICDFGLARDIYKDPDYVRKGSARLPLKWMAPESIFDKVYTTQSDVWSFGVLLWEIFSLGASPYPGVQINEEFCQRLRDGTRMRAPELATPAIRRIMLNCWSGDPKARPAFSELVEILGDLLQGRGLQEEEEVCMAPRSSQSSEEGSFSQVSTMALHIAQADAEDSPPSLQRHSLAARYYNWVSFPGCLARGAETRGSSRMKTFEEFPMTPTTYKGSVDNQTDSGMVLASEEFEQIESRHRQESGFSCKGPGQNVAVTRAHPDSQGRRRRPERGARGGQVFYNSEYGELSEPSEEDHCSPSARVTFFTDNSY
Sequence of Vascular endothelial growth factor receptor 1 (P17948 whole entry): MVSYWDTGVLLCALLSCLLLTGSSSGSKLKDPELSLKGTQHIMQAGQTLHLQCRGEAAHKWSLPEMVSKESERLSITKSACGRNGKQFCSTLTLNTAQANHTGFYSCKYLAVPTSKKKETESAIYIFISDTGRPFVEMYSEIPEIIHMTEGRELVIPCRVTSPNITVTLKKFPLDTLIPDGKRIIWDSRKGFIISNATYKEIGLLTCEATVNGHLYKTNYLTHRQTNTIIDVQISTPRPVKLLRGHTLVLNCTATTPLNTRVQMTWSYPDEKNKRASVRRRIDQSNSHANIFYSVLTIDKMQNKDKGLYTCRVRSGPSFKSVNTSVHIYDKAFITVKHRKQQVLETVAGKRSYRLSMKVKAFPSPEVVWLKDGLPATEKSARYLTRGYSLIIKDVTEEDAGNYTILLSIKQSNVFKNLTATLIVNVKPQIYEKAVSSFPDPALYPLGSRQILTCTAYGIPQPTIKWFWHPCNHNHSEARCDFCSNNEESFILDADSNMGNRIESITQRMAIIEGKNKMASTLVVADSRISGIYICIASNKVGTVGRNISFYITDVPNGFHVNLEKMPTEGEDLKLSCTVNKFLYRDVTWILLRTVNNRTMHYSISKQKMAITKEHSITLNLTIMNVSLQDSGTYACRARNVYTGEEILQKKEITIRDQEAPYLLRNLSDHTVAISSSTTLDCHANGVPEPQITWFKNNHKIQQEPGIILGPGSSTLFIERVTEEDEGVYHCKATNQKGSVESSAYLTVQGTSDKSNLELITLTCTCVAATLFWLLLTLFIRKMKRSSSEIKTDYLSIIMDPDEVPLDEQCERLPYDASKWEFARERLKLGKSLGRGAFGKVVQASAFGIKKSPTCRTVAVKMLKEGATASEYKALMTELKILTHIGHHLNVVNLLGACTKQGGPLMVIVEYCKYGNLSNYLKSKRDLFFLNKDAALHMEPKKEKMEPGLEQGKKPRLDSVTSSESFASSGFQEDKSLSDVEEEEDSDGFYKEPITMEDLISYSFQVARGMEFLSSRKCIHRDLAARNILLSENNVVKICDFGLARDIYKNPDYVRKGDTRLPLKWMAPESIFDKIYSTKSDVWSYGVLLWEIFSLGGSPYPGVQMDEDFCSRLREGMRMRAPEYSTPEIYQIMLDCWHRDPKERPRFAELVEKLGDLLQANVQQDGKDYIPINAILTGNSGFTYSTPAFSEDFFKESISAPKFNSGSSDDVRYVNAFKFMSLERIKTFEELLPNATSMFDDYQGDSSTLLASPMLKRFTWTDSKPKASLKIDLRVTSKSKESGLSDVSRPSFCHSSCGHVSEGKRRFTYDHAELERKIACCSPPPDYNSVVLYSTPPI

## O=C1NCc2c1c1c(c3c2c2ccccc2n3CCO)CCc2cc(OC3CCCCC3)ccc2-1
[1]
  inhibition: 35%
[2]
  inhibition: 4%

## CC(C)Oc1ccc2c(c1)CCc1c-2c2c(c3c4ccccc4n(CCO)c13)CNC2=O
Mus musculus [3]
  Activity: 64%
[4]
  clearance: 28 mL/min/kg
[5]
  bioavailability: 37%
Cyclin-dependent kinase
  IC50: > 10000 nM
[6]
  AUC: 1070 ng·h/mL
[7]
  concentration at 2 h: 580 nM
[8]
  IC50: 3380 nM
Mus musculus [9]
  Activity: Active
[10]
  half-life: 48 min
[11]
  IC50: 33 nM
[12]
  IC50: 26 nM
[13]
  IC50: > 10000 nM
[14]
  remaining at 2 h: 44%
[15]
  Cmax: 339 ng/mL
[16]
  Vd: 2 L/kg
[17]
  IC50: 1190 nM
[18]
  IC50: 2460 nM
Protein kinase C (PKC)
  IC50: > 6000 nM
[19]
  IC50: > 3000 nM
[20]
  IC50: > 10000 nM
[21]
  half-life: 66 min
SH-SY5Y
  IC50: 43 nM
[22]
  IC50: > 10000 nM
[23]
  AUC: 579 ng·h/mL
[24]
  IC50: 1050 nM
[25]
  IC50: 65 nM
[26]
  IC50: > 10000 nM
[27]
  IC50: 1860 nM
[28]
  IC50: > 30000 nM
[29]
  IC50: > 10000 nM

## N#CCCCOc1ccc2c(c1)CCc1c-2c2c(c3c4ccccc4n(CCO)c13)CNC2=O
[1]
  inhibition: 58%
[2]
  inhibition: 46%

## CCSCc1ccc2c(c1)c1c3c(c4c5cc(CSCC)ccc5n5c4c1n2[C@H]1C[C@](O)(C(=O)OC)[C@]5(C)O1)CNC3=O [CEP-1347]
Mus musculus [30]
  inhibition (INH): 45%
[8]
  IC50: 43 nM
[11]
  IC50: 72 nM
[18]
  IC50: 39 nM
SH-SY5Y
  IC50: 5.3 nM
[25]
  IC50: 64 nM
[26]
  IC50: 209 nM

## CC(C)Oc1ccc2c(c1)CCc1c-2c2c(c3c1[nH]c1ccccc13)CNC2=O
[11]
  IC50: 196 nM
[12]
  IC50: 66 nM
[25]
  IC50: 159 nM

## O=C1NCc2c1c1c(c3c2c2ccccc2n3CCO)CCc2cc(OCc3ccccn3)ccc2-1
[1]
  inhibition: 36%
[2]
  inhibition: 30%

## O=C1NCc2c1c1c(c3c2c2ccccc2n3CCO)CCc2ccccc2-1
[1]
  inhibition: 14%
[25]
  IC50: 1000 nM

## O=C1NCc2c1c1c(c3c2c2ccccc2n3CCO)CCc2cc(OCCO)ccc2-1
[2]
  inhibition: 46%

## N#CCOc1ccc2c(c1)CCc1c-2c2c(c3c4ccccc4n(CCO)c13)CNC2=O
[1]
  inhibition: 30%
[2]
  inhibition: 8%
